Measurements from ChEMBL document CHEMBL1795211, “Evaluation of NTF1836 as an inhibitor of the mycothiol biosynthetic enzyme MshC in growing and non-replicating Mycobacterium tuberculosis” (Bioorg Med Chem, 2011).
Values after ≈ are worked out from the molar mass of the structure shown. Active and inactive are the calls of the source. No cut-off for these calls is given here.

Tests used:
[1] = molecular target: T1, L-cysteine:1D-myo-inositol 2-amino-2-deoxy-alpha-D-glucopyranoside ligase (Mycobacterium tuberculosis, UniProt P9WJM9); test: Inhibition of Mycobacterium tuberculosis recombinant MshC assessed as production of Cys-GlcN-Ins from cysteine by HPLC based fluorescence assay
T1 sequence (P9WJM9 whole entry): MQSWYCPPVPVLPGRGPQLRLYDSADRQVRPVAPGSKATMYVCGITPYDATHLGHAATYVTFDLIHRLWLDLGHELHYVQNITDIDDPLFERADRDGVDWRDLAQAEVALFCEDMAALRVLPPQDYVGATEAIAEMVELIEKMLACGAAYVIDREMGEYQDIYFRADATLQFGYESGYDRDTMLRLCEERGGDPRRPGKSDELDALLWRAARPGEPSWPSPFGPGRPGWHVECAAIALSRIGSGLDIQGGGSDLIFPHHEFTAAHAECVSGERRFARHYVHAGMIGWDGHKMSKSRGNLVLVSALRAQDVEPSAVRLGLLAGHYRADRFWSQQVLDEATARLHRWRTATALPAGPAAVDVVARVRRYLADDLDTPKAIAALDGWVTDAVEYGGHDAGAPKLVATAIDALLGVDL

[2] = Antimycobacterial activity against mid-log phase of Mycobacterium tuberculosis Erdman ATCC 35801 after 7 days by 96 well plate assay; type: functional, Mycobacterium tuberculosis str. Erdman; details: ATCC 35801, 168 h
Vero = test: Cytotoxicity against african green monkey Vero cells assessed as cell viability after 48 hrs by neutral red assay; type: cell-based; details: chlorocebus sabaeus
[3] = Antimycobacterial activity against mid-log phase of Mycobacterium tuberculosis Erdman ATCC 35801 assessed as reduction of viability at 50 to 75 uM after 7 days by 96 well plate assay relative to control; type: functional, Mycobacterium tuberculosis str. Erdman
[4] = tested on: Mycobacterium tuberculosis str. Erdman; test: Antimycobacterial activity against mid-log phase of Mycobacterium tuberculosis Erdman ATCC 35801 assessed as growth inhibition by measuring change on optical density at 600 nm at 30 to 50 uM after 7 days; type: functional
Procedure, shortened: (§1)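 Mid-log Erdman in 7H9 + ADS adjusted to OD600 0.08; 8 mL aliquots with 10–75 µM compound (from DMSO stock) in vented flasks, 7 d at 37 °C; duplicates with DMSO-matched control; growth read as 7-day change in OD600.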

[5] = Antimycobacterial activity against mid-log phase of Mycobacterium tuberculosis Erdman ATCC 35801 assessed as reduction of viability at 20 uM after 7 days by 96 well plate assay; type: functional, Mycobacterium tuberculosis str. Erdman
[6] = tested on: Mycobacterium tuberculosis str. Erdman; test: Antimycobacterial activity against mid-log phase of Mycobacterium tuberculosis Erdman ATCC 35801 assessed as growth inhibition after 7 days by 96 well plate assay; type: functional
[7] = tested on: Mycobacterium tuberculosis str. Erdman; test: Antimycobacterial activity against mid-log phase of Mycobacterium tuberculosis Erdman ATCC 35801 assessed as growth inhibition by measuring change on optical density at 600 nm after 7 days; type: functional; procedure, shortened: as §1
[8] = molecular target: T2, L-cysteine:1D-myo-inositol 2-amino-2-deoxy-alpha-D-glucopyranoside ligase (Mycobacterium tuberculosis) (UniProt P9WJM9); test: Inhibition of MshC in Mycobacterium tuberculosis Erdman ATCC 35801 assessed as reduction of Cys-GlcN-Ins accumulation at 10 to 80 uM after 7 days by HPLC based fluorescence assay; details: Mycobacterium tuberculosis str. Erdman
T2 sequence (whole entry): T1 sequence (P9WJM9 whole entry)

[9] = Antimycobacterial activity against non-replicating Mycobacterium tuberculosis Erdman ATCC 35801 nutrient starvation model assessed as reduction viability at 90 uM after 15 days by 96 well plate assay; type: functional, Mycobacterium tuberculosis str. Erdman
Procedure, shortened: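 Non-replicating Erdman from nutrient starvation in PBS + 0.05% Tween 80 for 6 weeks; compound dilutions then added and incubation continued 15 d; viable counts by plating serial dilutions on 7H9 agar with OADC; duplicate samples.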

[10] = tested on: Mycobacterium tuberculosis; test: Antimycobacterial activity against mid-log phase of Mycobacterium tuberculosis CDC1551 isolated from patient after 7 days by 96 well plate assay; type: functional; details: CDC1551, 168 h

| SMILES | IC50 [1] [µM] | further results |
| --- | --- | --- |
| CC1CCCN(CCCNC(=O)c2ccc3c(c2)N(Cc2ccccc2F)C(=O)c2ccccc2S3(=O)=O)C1 (configuration not stated) | 800 | – |
| O=C(NCCCN1CCOCC1)c1ccc2c(c1)N(Cc1cccc(Cl)c1)C(=O)c1ccccc1S2 | 800 | – |
| CN(CCCNC(=O)c1ccc2c(c1)N(Cc1cccc(Cl)c1)C(=O)c1ccccc1S2)C1CCCCC1 | 280 | – |
| O=C(NCCCN1CCOCC1)c1ccc2c(c1)N(Cc1cccc(Cl)c1)C(=O)c1ccccc1S2(=O)=O | 3000 | – |
| O=C(NCCCN1CCCC1)c1ccc2c(c1)N(Cc1cccc(Cl)c1)C(=O)c1ccccc1S2 | 130 | MIC95 [2]: 55 µM (≈ 27.8 µg/mL); cytotoxic concentration (Vero): 50 µM |
| O=C(NCC1CCCN1)c1ccc2c(c1)N(Cc1cccc(Cl)c1)C(=O)c1ccccc1S2(=O)=O (configuration not stated) | 2500 | – |
| CN(CCCNC(=O)c1ccc2c(c1)N(Cc1ccccc1)C(=O)c1ccccc1S2(=O)=O)C1CCCCC1 | 500 | – |
| CN(CCCNC(=O)c1ccc2c(c1)N(Cc1ccc(Cl)cc1)C(=O)c1ccccc1S2(=O)=O)C1CCCCC1 | 330 | – |
| Cc1ccc(CN2C(=O)c3ccccc3S(=O)(=O)c3ccc(C(=O)NCCCN4CCCC4)cc32)c(C)c1 | 1400 | – |
| Cc1ccc(CN2C(=O)c3ccccc3S(=O)(=O)c3ccc(C(=O)NCCCN4CCOCC4)cc32)c(C)c1 | > 3000 | – |
| O=C(NCCCN1CCOCC1)c1ccc2c(c1)N(Cc1cccc(Cl)c1)C(=O)c1ccccc1[S+]2[O-] (racemic) | 500 | – |
| O=C(NCCCN1CCCC1)c1ccc2c(c1)N(Cc1cccc(Cl)c1)C(=O)c1ccccc1[S+]2[O-] (racemic) | 100 | MIC95 [2]: 55 µM (≈ 28.7 µg/mL); cytotoxic concentration (Vero): 50 µM |
| CCCCN(C)CCCNC(=O)c1ccc2c(c1)N(Cc1cccc(Cl)c1)C(=O)c1ccccc1[S+]2[O-] (racemic) | 110 | – |
| CN(CCCNC(=O)c1ccc2c(c1)N(Cc1cccc(Cl)c1)C(=O)c1ccccc1[S+]2[O-])C1CCCCC1 (racemic) | 85 | Activity [3]: 97%; growth inhibition (GI) [4]: 50%; Activity [5]: 50%; growth inhibition (GI) [6]: Dose-dependent effect; growth inhibition (GI) [7]: Dose-dependent effect; MIC95 [2]: 28 µM (≈ 15.8 µg/mL); cytotoxic concentration (Vero): 50 µM; inhibition [8]: Active; Activity [9]: 99% |
| O=C(NCCCSC1CCCCC1)c1ccc2c(c1)N(Cc1cccc(Cl)c1)C(=O)c1ccccc1[S+]2[O-] (racemic) | ≥ 1000 | – |
| CC1CC(C)CN(CCCNC(=O)c2ccc3c(c2)N(Cc2cccc(Cl)c2)C(=O)c2ccccc2[S+]3[O-])C1 (racemic) | 500 | – |
| CCC1CCCCN1CCCNC(=O)c1ccc2c(c1)N(Cc1cccc(Cl)c1)C(=O)c1ccccc1[S+]2[O-] (racemic) | 80 | MIC95 [10]: 32 µM (≈ 18.1 µg/mL); MIC95 [2]: 55 µM (≈ 31 µg/mL); cytotoxic concentration (Vero): 100 µM |
| CC1CCCN(CCCNC(=O)c2ccc3c(c2)N(Cc2cccc(Cl)c2)C(=O)c2ccccc2[S+]3[O-])C1 (racemic) | – | MIC95 [2]: 55 µM (≈ 30.3 µg/mL); cytotoxic concentration (Vero): 100 µM |
| O=C(NCCN1CCCCCC1)c1ccc2c(c1)N(Cc1cccc(Cl)c1)C(=O)c1ccccc1[S+]2[O-] (racemic) | 100 | MIC95 [2]: 28 µM (≈ 15 µg/mL); cytotoxic concentration (Vero): 100 µM |
| CCCN(CCC)CCCNC(=O)c1ccc2c(c1)N(Cc1cccc(Cl)c1)C(=O)c1ccccc1[S+]2[O-] (racemic) | 100 | – |
| CN(CCCNC(=O)c1ccc2c(c1)N(Cc1ccccc1)C(=O)c1ccccc1[S+]2[O-])C1CCCCC1 (racemic) | 300 | – |
| CCN1C(=O)c2ccccc2[S+]([O-])c2ccc(C(=O)NCCCN3CCCCCC3)cc21 (racemic) | ≥ 3000 | – |
| CN(C)CCCNC(=O)c1ccc2c(c1)N(Cc1ccc(Cl)cc1)C(=O)c1ccccc1[S+]2[O-] (racemic) | 340 | – |
| CN(CCCNC(=O)c1ccc2c(c1)N(Cc1ccc(F)cc1)C(=O)c1ccccc1[S+]2[O-])C1CCCCC1 (racemic) | > 3000 | – |
| CC1CC(C)CN(CCCNC(=O)c2ccc3c(c2)N(Cc2ccccc2F)C(=O)c2ccccc2[S+]3[O-])C1 (racemic) | > 3000 | – |
| Cc1ccc(CN2C(=O)c3ccccc3[S+]([O-])c3ccc(C(=O)NCCCN(C)C4CCCCC4)cc32)c(C)c1 (racemic) | 2000 | – |
| CCN(CC)CCCNC(=O)c1ccc2c(c1)N(Cc1ccc(C)cc1C)C(=O)c1ccccc1[S+]2[O-] (racemic) | > 3000 | – |
| CO[C@H]1/C=C/O[C@@]2(C)Oc3c(C)c(O)c4c(O)c(c(/C=N/N5CCN(C)CC5)c(O)c4c3C2=O)NC(=O)/C(C)=C\C=C\[C@H](C)[C@H](O)[C@@H](C)[C@@H](O)[C@@H](C)[C@H](OC(C)=O)[C@@H]1C [RIFAMPIN] | – | MIC95 [2]: 0.24 µM (≈ 0.198 µg/mL) |
